Experimental data published in publication PMC4682886 (ChemMedChem, 2015).
Values after ≈ are worked out from the molar mass of the structure shown. Like-named read-outs stand apart in the source and are kept apart here.

Columns and labels:
[1] = tested on: resistant clinical isolates of C. albicans; assay type: cell-based; conditions: for Growth (OD600) +Cpd 31 +Fluc: compound 31 3 μM + fluconazole 64 μg/mL; for Growth (OD600) +Cpd 31 +Fluc / Growth (OD600) +Fluc: 16 h in SC at 30°C; for Growth (OD600) +Fluc: fluconazole 64 μg/mL alone
NIH 3T3 cells = test: Cytotoxicity against NIH 3T3 cells; assay type: cell-based; conditions: concentrations up to 1.5 mM, listed as Synazo-1
How it was run: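 Test compound applied to NIH 3T3 cells at concentrations up to 1.5 mM. Values are arithmetic means ± SD of three independent experiments.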

[2] = tested on: C. albicans strain HLY4123 and fluconazole-resistant clinical isolates 26 and 45; test: microbe, parasite or virus in culture; assay type: cell-based; conditions: for MICcpd (MIC90): compound 31 alone; for FICI: compound 31 and fluconazole; for MICcpd(+Flc) (MIC90): compound 31 in combination with fluconazole; for MIC90: Candida albicans
[3] = tested on: C. albicans susceptible strain HLY4123; test: Dose-response curves of test compounds against C. albicans with fluconazole; assay type: cell-based; conditions: strain HLY4123, in the presence of fluconazole (0.25 μg/mL); mean ± SD of three independent experiments
[4] = tested on: resistant clinical isolates of C. albicans; parameters: unit not given beside the values; conditions: ref [69], cited from earlier work
[5] = biological target: C. albicans sterol α-demethylase (a.k.a. Erg11 or CYP51); conditions: ref [71],[72]; cited from earlier work
[6] = in the presence of fluconazole; lowest value; ref [45]; cited from earlier work

Cc1c(Cl)ccc2c1NC(=O)[C@@]21[C@H]2C(=O)N(c3ccccc3)C(=O)[C@H]2[C@H]2CN(C(=O)OCc3ccccc3)CCN21 (racemic) [Compound 31, (±)-benzyl (3R,3a′R,3b′S,9a′S)-6-chloro-7-methyl-1′,2,3′-trioxo-2′-phenyl-2′,3′,3a′,3b′,4′,6′,7′,9a′-octahydrospiro[indoline-3,9′-pyrrolo[3′,4′:3,4]pyrrolo[1,2-a]pyrazine]-5′(1′H)-carboxylate]
EC50 ([1]; enhancing the effect of fluconazole against some resistant strains, lowest value): ≥ 2 nM
Growth (OD600) +Cpd 31 +Fluc ([1]; isolate 17): 0.76 OD600
Growth (OD600) +Cpd 31 +Fluc ([1]; isolate 23): 0.60 OD600
Growth (OD600) +Cpd 31 +Fluc ([1]; isolate 26): 0.83 OD600
Growth (OD600) +Cpd 31 +Fluc ([1]; isolate 33): 0.88 OD600
Growth (OD600) +Cpd 31 +Fluc ([1]; isolate 36): 1.07 OD600
Growth (OD600) +Cpd 31 +Fluc ([1]; isolate 45): 1.03 OD600
EC50 ([1]; read-out: Potency +Cpd 31 EC50, isolate 45, fluconazole 64 μg/mL, mean ± SD of three experiments): 16 ± 0.002 nM
cytotoxicity (NIH 3T3 cells): low toxicity
MICcpd (MIC90) ([2]; isolate 26): >30 µM
FICI ([2]; isolate 26): 0.14
MICcpd(+Flc) (MIC90) ([2]; isolate 26): 0.3 µM
MICcpd (MIC90) ([2]; isolate 45): >30 µM
FICI ([2]; isolate 45): 0.13
MICcpd(+Flc) (MIC90) ([2]; isolate 45): 0.03 µM
MICcpd (MIC90) ([2]; strain HLY4123): >300 µM
FICI ([2]; strain HLY4123): 0.25
MICcpd(+Flc) (MIC90) ([2]; strain HLY4123): 0.03 µM
FIC index ([2]; with fluconazole, in all of the strains tested (susceptible and resistant)): below 0.5
toxicity of compound alone against the strains ([2]; without fluconazole, at the solubility limit): did not have measurable toxicity
EC50 [3]: 0.3 ± 0.01 nM

OC(Cn1cncn1)(Cn1cncn1)c1ccc(F)cc1F [Fluconazole, fluconazole, reference compound]
Growth (OD600) +Fluc ([1]; isolate 17): 3.96 OD600
Growth (OD600) +Fluc ([1]; isolate 23): 6.77 OD600
Growth (OD600) +Fluc ([1]; isolate 26): 6.44 OD600
Growth (OD600) +Fluc ([1]; isolate 33): 7.38 OD600
Growth (OD600) +Fluc ([1]; isolate 36): 5.08 OD600
Growth (OD600) +Fluc ([1]; isolate 45): 9.17 OD600
MICFlc ([4]; isolate 17): 32
MICFlc ([4]; isolate 23): 32
MICFlc ([4]; isolate 26): 32
MICFlc ([4]; isolate 33): 64
MICFlc ([4]; isolate 36): 64
MICFlc ([4]; isolate 45): 128
MIC90 ([2]; read-out: MIC90 for fluconazole, susceptible strain, synazo-1 present at 300 nM): 0.125 µM (≈ 0.0383 µg/mL)
MIC90 ([2]; read-out: MICFlc (MIC90), isolate 26, fluconazole alone): 836 µM (≈ 256 µg/mL)
MIC90 ([2]; read-out: MICFlc (MIC90), isolate 45, fluconazole alone): 836 µM (≈ 256 µg/mL)
MIC90 ([2]; read-out: MICFlc (MIC90), strain HLY4123, fluconazole alone): 0.5 µM (≈ 0.153 µg/mL)
Ki [5]: 30 nM

CN[C@H]1CC[C@@H](c2ccc(Cl)c(Cl)c2)c2ccccc21 [sertraline]
MIC [6]: ≥ 0.5 µg/mL
